Measured values published in article PMC10276036 (International Journal for Parasitology: Drugs and Drug …, 2023).

What was measured:
[1] = test system: epimastigotes of Trypanosoma cruzi (Y strain); test: Activity against epimastigote stage; assay type: cell-based; details: CC50/IC50, murine macrophages vs epimastigotes
Summary of the method: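 Y-strain epimastigotes, maintained in LIT + 10% FBS at 26 °C, seeded at 10^5/well with serial dilutions of test compound and 10% alamarBlue. After 3 days (exponential growth), fluorescence was read and dying parasites were confirmed by microscopy. IC50 came from nonlinear regression. CC50 came from the J774A.1 alamarBlue assay, and SI = CC50/IC50.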

[2] = Cytotoxicity on murine cells; assay type: cell-based; details: mouse, J774A.1 macrophages
Summary of the method: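 J774A.1 macrophages, maintained in DMEM + 10% FBS at 37 °C and 5% CO2, seeded at 10^4/well and left until fully adherent. Serial dilutions of test compound were then added in RPMI 1640 instead of DMEM, whose colour disturbs alamarBlue fluorescence. After 24 h at 37 °C and 5% CO2, alamarBlue fluorescence was read.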

[3] = test system: amastigote stage of T. cruzi; test: Activity against amastigote stage; assay type: cell-based, Trypanosoma cruzi; details: CC50/IC50, murine macrophages vs amastigotes

SMILES: O=C(Cn1ccnc1[N+](=O)[O-])NCc1ccccc1 [BENZ, benznidazole]
- Selectivity index (SI) against epimastigote stage [1]: 57.8
- CC50 at 24 h [2]: 399.9 ± 1.4 µM
- Selectivity index against amastigote stage [3]: 149.8
